pIC50: −log10 of the molar value.
Tests used:
MKN-7 = assay: Cytotoxicity against human MKN7 cells after 72 hrs by SRB assay; assay type: functional; conditions: MKN-7, 72 h
ACHN = assay: Cytotoxicity against human ACHN cells after 72 hrs by SRB assay; assay type: functional
SF-268 = assay: Cytotoxicity against human SF268 cells after 72 hrs by SRB assay; assay type: functional; conditions: SF-268, 72 h
SF-295 = assay: Cytotoxicity against human SF295 cells after 72 hrs by SRB assay; assay type: functional; conditions: SF-295, 72 h
HCT-116 = assay: Cytotoxicity against human HCT116 cells after 72 hrs by SRB assay; assay type: functional, cell-based; conditions: HCT-116, 72 h
In short: (§1)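 Adherent cells grown at 37 °C and 5% CO2. Seeded at 1×10^4/well 24 h before dosing, then 72 h at 10–0.01 µg/mL final. Fixed with cold 50% TCA, stained with 0.4% SRB, dye extracted in 10 mM Tris, read at 540 nm.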

DU-145 = assay: Cytotoxicity against human DU145 cells after 72 hrs by SRB assay; assay type: functional; conditions: DU-145, 72 h
HT-29 = assay: Cytotoxicity against human HT-29 cells after 72 hrs by SRB assay; assay type: functional; conditions: HT-29, 72 h
MKN-28 = assay: Cytotoxicity against human MKN28 cells after 72 hrs by SRB assay; assay type: functional; conditions: MKN-28, 72 h
NCI-H226 = assay: Cytotoxicity against human NCI-H226 cells after 72 hrs by SRB assay; assay type: functional; conditions: NCI-H226, 72 h
HCT-15 = assay: Cytotoxicity against human HCT15 cells after 72 hrs by SRB assay; assay type: functional; conditions: HCT-15, 72 h
LOX IMVI = assay: Cytotoxicity against human LOXIMVI cells after 72 hrs by SRB assay; assay type: functional
MV4-11 = assay: Antiproliferative activity against human MV4-11 cells after 72 hrs by MTT assay; assay type: functional, cell-based; conditions: MV4-11, 72 h
MKN-74 = assay: Cytotoxicity against human MKN74 cells after 72 hrs by SRB assay; assay type: functional; conditions: MKN-74, 72 h
KM12 = assay: Cytotoxicity against human KM12 cells after 72 hrs by SRB assay; assay type: functional; conditions: KM12, 72 h
OVCAR-5 = assay: Cytotoxicity against human OVCAR5 cells after 72 hrs by SRB assay; assay type: functional; conditions: OVCAR-5, 72 h
SNB-75 = assay: Cytotoxicity against human SNB75 cells after 72 hrs by SRB assay; assay type: functional; conditions: SNB-75, 72 h
NCI-H460 = assay: Cytotoxicity against human NCI-H460 cells after 72 hrs by SRB assay; assay type: functional; conditions: NCI-H460, 72 h
DMS-273 = assay: Cytotoxicity against human DMS273 cells after 72 hrs by SRB assay; assay type: functional; conditions: DMS-273, 72 h
U-251 = assay: Cytotoxicity against human U251 cells after 72 hrs by SRB assay; assay type: functional; conditions: U-251, 72 h
[1] = Cytotoxicity against human RXF631L cells after 72 hrs by SRB assay; assay type: functional; conditions: RXF 631, 72 h
SF-539 = assay: Cytotoxicity against human SF539 cells after 72 hrs by SRB assay; assay type: functional; conditions: SF-539, 72 h
A549 = assay: Cytotoxicity against human A549 cells after 72 hrs by SRB assay; assay type: functional, cell-based; conditions: A549, 72 h; in short: as §1
SNB-78 = assay: Cytotoxicity against human SNB78 cells after 72 hrs by SRB assay; assay type: functional; conditions: SNB-78, 72 h
MKN-45 = assay: Cytotoxicity against human MKN45 cells after 72 hrs by SRB assay; assay type: functional; conditions: MKN-45, 72 h
NCI-H23 = assay: Cytotoxicity against human NCI-H23 cells after 72 hrs by SRB assay; assay type: functional; conditions: NCI-H23, 72 h
NCI-H522 = assay: Cytotoxicity against human NCI-H522 cells after 72 hrs by SRB assay; assay type: functional; conditions: NCI-H522, 72 h
SK-OV-3 = assay: Cytotoxicity against human SKOV3 cells after 72 hrs by SRB assay; assay type: functional; conditions: SK-OV-3, 72 h
OVCAR-3 = assay: Cytotoxicity against human OVCAR3 cells after 72 hrs by SRB assay; assay type: functional; conditions: OVCAR-3, 72 h
[2] = read-out: LC50 (the source's name)
[3] = read-out: pLC50 (the source's name) (converted)

For `COc1ccc(C2O[C@]34CC(c5cccc(Cl)c5)OC(=O)C3=C[C@@]2(C)OO4)cc1` (stereo partly drawn), the TGI (MKN-7) was 31 µM, the GI50 (MKN-7; read-out: GI50) was 10 µM and the CC50 (MKN-7; [2]) was 97 µM. For the same compound, the GI50 (MKN-7; read-out: pGI50 (converted)) was 3.47 µM, the CC50 (MKN-7; [3]) was 89.1 µM and the TGI (ACHN) was 29 µM. For the same compound, the GI50 (ACHN; read-out: GI50) was 16 µM, the CC50 (ACHN; [2]) was 55 µM and the GI50 (ACHN; read-out: pGI50 (converted)) was 15.5 µM. It also gave a CC50 (ACHN; [3]) of 56.2 µM, a TGI (SF-268) of 41 µM and a GI50 (SF-268; read-out: GI50) of 18 µM. It also gave a CC50 (SF-268; [2]) of 94 µM, a GI50 (SF-268; read-out: pGI50 (converted)) of 13.8 µM and a CC50 (SF-268; [3]) of 91.2 µM. The TGI (SF-295) was 33 µM, the GI50 (SF-295; read-out: GI50) was 18 µM and the CC50 (SF-295; [2]) was 62 µM. It also gave a GI50 (SF-295; read-out: pGI50 (converted)) of 18.2 µM, a CC50 (SF-295; [3]) of 60.3 µM and a pIC50 (HCT-116) of 5.12. It also gave a TGI (HCT-116) of 20 µM, a GI50 (HCT-116; read-out: GI50) of 4.1 µM and a CC50 (HCT-116; [2]) of 100 µM. For the same compound, the GI50 (HCT-116; read-out: pGI50 (converted)) was 3.39 µM, the CC50 (HCT-116; [3]) was 70.8 µM and the TGI (DU-145) was 29 µM. It also gave a GI50 (DU-145; read-out: GI50) of 15 µM, a CC50 (DU-145; [2]) of 54 µM and a GI50 (DU-145; read-out: pGI50 (converted)) of 16.6 µM. It also gave a CC50 (DU-145; [3]) of 56.2 µM, a TGI (HT-29) of 48 µM and a GI50 (HT-29; read-out: GI50) of 15 µM. It also gave a CC50 (HT-29; [2]) of 100 µM, a GI50 (HT-29; read-out: pGI50 (converted)) of 5.25 µM and a CC50 (HT-29; read-out: pLC50 (converted)) of over 100 µM. For the same compound, the TGI (MKN-28) was 40 µM, the GI50 (MKN-28; read-out: GI50) was 14 µM and the CC50 (MKN-28; [2]) was 100 µM. The GI50 (MKN-28; read-out: pGI50 (converted)) was 11 µM, the CC50 (MKN-28; read-out: pLC50 (converted)) was over 100 µM and the TGI (NCI-H226) was 48 µM. For the same compound, the GI50 (NCI-H226; read-out: GI50) was 20 µM, the CC50 (NCI-H226; [2]) was 100 µM and the GI50 (NCI-H226; read-out: pGI50 (converted)) was 17.8 µM. The CC50 (NCI-H226; [3]) was 91.2 µM, the TGI (HCT-15) was 24 µM and the GI50 (HCT-15; read-out: GI50) was 4.4 µM. The CC50 (HCT-15; [2]) was 100 µM, the GI50 (HCT-15; read-out: pGI50 (converted)) was 3.72 µM and the CC50 (HCT-15; read-out: pLC50 (converted)) was over 100 µM. It also gave a TGI (LOX IMVI) of 12 µM, a GI50 (LOX IMVI; read-out: GI50) of 3.1 µM and a CC50 (LOX IMVI; [2]) of 60 µM. It also gave a GI50 (LOX IMVI; read-out: pGI50 (converted)) of 2.04 µM, a CC50 (LOX IMVI; [3]) of 7.59 µM and a pIC50 (MV4-11) of 6.26. The TGI (MKN-74) was 44 µM, the GI50 (MKN-74; read-out: GI50) was 15 µM and the CC50 (MKN-74; [2]) was 100 µM. The GI50 (MKN-74; read-out: pGI50 (converted)) was 14.1 µM, the CC50 (MKN-74; [3]) was 95.5 µM and the TGI (KM12) was 51 µM. For the same compound, the GI50 (KM12; read-out: GI50) was 25 µM, the CC50 (KM12; [2]) was 100 µM and the GI50 (KM12; read-out: pGI50 (converted)) was 17.8 µM. The CC50 (KM12; [3]) was 85.1 µM, the TGI (OVCAR-5) was 17 µM and the GI50 (OVCAR-5; read-out: GI50) was 5.3 µM. For the same compound, the CC50 (OVCAR-5; [2]) was 42 µM, the GI50 (OVCAR-5; read-out: pGI50 (converted)) was 2.75 µM and the CC50 (OVCAR-5; [3]) was 26.3 µM. The TGI (SNB-75) was 28 µM, the GI50 (SNB-75; read-out: GI50) was 12 µM and the CC50 (SNB-75; [2]) was 67 µM. For the same compound, the GI50 (SNB-75; read-out: pGI50 (converted)) was 12.3 µM, the CC50 (SNB-75; [3]) was 63.1 µM and the TGI (NCI-H460) was 38 µM. The GI50 (NCI-H460; read-out: GI50) was 19 µM, the CC50 (NCI-H460; [2]) was 77 µM and the GI50 (NCI-H460; read-out: pGI50 (converted)) was 20 µM. For the same compound, the CC50 (NCI-H460; [3]) was 81.3 µM, the TGI (DMS-273) was 31 µM and the GI50 (DMS-273; read-out: GI50) was 14 µM. For the same compound, the CC50 (DMS-273; [2]) was 69 µM, the GI50 (DMS-273; read-out: pGI50 (converted)) was 10.2 µM and the CC50 (DMS-273; [3]) was 74.1 µM. For the same compound, the TGI (U-251) was 36 µM, the GI50 (U-251; read-out: GI50) was 18 µM and the CC50 (U-251; [2]) was 73 µM. For the same compound, the GI50 (U-251; read-out: pGI50 (converted)) was 15.8 µM, the CC50 (U-251; [3]) was 69.2 µM and the TGI [1] was 30 µM. For the same compound, the GI50 ([1]; read-out: GI50) was 16 µM, the CC50 [1, 2] was 56 µM and the GI50 ([1]; read-out: pGI50 (converted)) was 16.6 µM. It also gave a CC50 [1, 3] of 58.9 µM, a TGI (SF-539) of 23 µM and a GI50 (SF-539; read-out: GI50) of 8.4 µM. The CC50 (SF-539; [2]) was 55 µM, the GI50 (SF-539; read-out: pGI50 (converted)) was 2.75 µM and the CC50 (SF-539; [3]) was 13.5 µM. For the same compound, the pIC50 (A549) was 4.99, the TGI (A549) was 38 µM and the GI50 (A549; read-out: GI50) was 18 µM. For the same compound, the CC50 (A549; [2]) was 78 µM, the GI50 (A549; read-out: pGI50 (converted)) was 17.8 µM and the CC50 (A549; [3]) was 77.6 µM. The TGI (SNB-78) was 34 µM, the GI50 (SNB-78; read-out: GI50) was 14 µM and the CC50 (SNB-78; [2]) was 84 µM. For the same compound, the GI50 (SNB-78; read-out: pGI50 (converted)) was 12.6 µM, the CC50 (SNB-78; [3]) was 91.2 µM and the TGI (MKN-45) was 31 µM. It also gave a GI50 (MKN-45; read-out: GI50) of 14 µM, a CC50 (MKN-45; [2]) of 68 µM and a GI50 (MKN-45; read-out: pGI50 (converted)) of 15.5 µM. It also gave a CC50 (MKN-45; [3]) of 57.5 µM, a TGI (NCI-H23) of 40 µM and a GI50 (NCI-H23; read-out: GI50) of 18 µM. It also gave a CC50 (NCI-H23; [2]) of 93 µM, a GI50 (NCI-H23; read-out: pGI50 (converted)) of 16.6 µM and a CC50 (NCI-H23; [3]) of 79.4 µM. For the same compound, the TGI (NCI-H522) was 8.6 µM, the GI50 (NCI-H522; read-out: GI50) was 2.7 µM and the CC50 (NCI-H522; [2]) was 100 µM. It also gave a GI50 (NCI-H522; read-out: pGI50 (converted)) of 2 µM, a CC50 (NCI-H522; [3]) of 22.4 µM and a TGI (SK-OV-3) of 29 µM. The GI50 (SK-OV-3; read-out: GI50) was 16 µM, the CC50 (SK-OV-3; [2]) was 54 µM and the GI50 (SK-OV-3; read-out: pGI50 (converted)) was 19.1 µM. It also gave a CC50 (SK-OV-3; [3]) of 58.9 µM, a TGI (OVCAR-3) of 10 µM and a GI50 (OVCAR-3; read-out: GI50) of 3.4 µM. It also gave a CC50 (OVCAR-3; [2]) of 42 µM, a GI50 (OVCAR-3; read-out: pGI50 (converted)) of 2.45 µM and a CC50 (OVCAR-3; [3]) of 12.6 µM.

From ChEMBL document CHEMBL2434891, “Design, synthesis, and in vitro cancer cell growth inhibition evaluation and antimalarial testing of trioxanes installed in cyclic 2-enoate substructures” (Eur J Med Chem, 2013)
